Data published in ChEMBL document CHEMBL1143960.
Calls of active or inactive are those of the source. No cut-off for these calls is given here.

Key:
Assay type in all cases: functional, cell-based
PC-3M [1] = test: Anti-invasive activity against human PC3M cells at 50 nM
PC-3M [2] = test: Antiproliferative activity against human PC3M cells at 5 to 50 nM by MTT assay
PC-3M [3] = test: Effect on paracellular permeability of calcitonin-treated human PC3M cells
Outline: (§1)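 PC-3M grown at confluency on Transwell filters in complete medium until TER developed. Tetramethylrhodamine-dextran (4 kDa, 1 mg/mL in HBSS) added to upper chamber, HBSS in lower.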

PC-3M [4] = test: Effect on baseline transepithelial resistance in human PC3M cells
Outline: (§2)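 PC-3M plated at confluency on Transwell filters (0.4 µm pores) in complete medium with 25 mM Hepes, pH 7.4. Cultured with or without CT (50 nM). TER measured in duplicate wells every 12 h with a voltohmmeter. Values blank-subtracted (filter plus bathing medium) and normalized to filter area.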

PC-3M [5] = test: Effect on calcitonin-stimulated decrease in transepithelial resistance in human PC3M cells; outline: as §2
PC-3M [6] = test: Effect on paracellular permeability of human PC3M cells; outline: as §1
PC-3M [7] = test: Cytotoxicity against human PC3M cells at 50 nM by MTT assay

Compound	Activity (PC-3M [1])	Activity (PC-3M [2])	also measured
C/C1=C\[C@H](O)C[C@@](C)(O)/C=C/[C@H](C(C)C)CC/C(CO)=C/CC1	Active	–	–
C/C1=C\[C@H](OC(=O)NCc2ccccc2)C[C@@](C)(O)/C=C/[C@H](C(C)C)CC/C(C)=C/CC1	Active	Active	–
CCNC(=O)O[C@H]1/C=C(\C)CC/C=C(\C)CC[C@@H](C(C)C)/C=C/[C@](C)(O)C1	Active	Active	Activity (PC-3M [3]): Active; Activity (PC-3M [4]): Active; Activity (PC-3M [5]): Active; Activity (PC-3M [6]): Active
C/C1=C\[C@H](O)C[C@@](C)(O)/C=C/[C@H](C(C)C)C[C@@H](O)/C(C)=C/CC1	Active	–	Activity (PC-3M [7]): inactive
C/C1=C\CC/C(CO)=C/[C@H](O)C[C@@](C)(O)/C=C/[C@H](C(C)C)CC1	Active	–	–
C/C1=C\C[C@@H](O)/C(C)=C/[C@H](O)C[C@@](C)(O)/C=C/[C@H](C(C)C)CC1	Active	–	–
C/C1=C\[C@H](OC(=O)NCCCl)C[C@@](C)(O)/C=C/[C@H](C(C)C)CC/C(C)=C/CC1	Active	Active	–
